Results on eleven compounds are retold here after ChEMBL document CHEMBL3227923, “Conformational analysis of podophyllotoxin and its congeners. Structure--activity relationship in microtubule assembly” (J Med Chem, 1979).

The assay is filed under the species Gallus gallus. Briefly: Inhibition of chicken brain microtubule polymerization after 30 mins. A digest of the protocol: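 Chicken brain microtubule assembly in vitro at 37 °C and neutral pH over a 30-min incubation. ID50 is the drug concentration giving 50% inhibition of assembly, averaged from triplicate experiments (standard deviation <15%).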
Compound `COc1cc([C@@H]2c3cc4c(cc3C[C@H]3COC[C@@H]32)OCO4)cc(OC)c1OC` registered an ID50 of 0.8 µM.
To `COc1cc([C@@H]2c3cc4c(cc3[C@H](O)[C@H]3CSC[C@H]23)OCO4)cc(OC)c1OC` belongs 10 µM.
To `COc1cc([C@@H]2c3cc4c(cc3[C@H](O)[C@H]3COC(=O)[C@@H]23)OCO4)cc(OC)c1OC` belongs 30 µM; to `COc1cc([C@@H]2c3cc4c(cc3C[C@H]3COC(=O)[C@@H]32)OCO4)cc(OC)c1OC`, 0.5 µM; to `COc1cc([C@@H]2c3cc4c(cc3[C@H](O)[C@H]3COC[C@H]23)OCO4)cc(OC)c1OC`, 1 µM.
For the compound `COc1cc([C@@H]2c3cc4c(cc3[C@H](O)[C@H]3COC(=O)[C@H]23)OCO4)cc(OC)c1OC`, the ID50 worked out at 0.6 µM.
`COc1cc([C@@H]2c3cc4c(cc3[C@H](O)[C@H]3CS(=O)(=O)C[C@H]23)OCO4)cc(OC)c1OC` yielded an ID50 of over 100 µM.
With `COc1cc([C@@H]2c3cc4c(cc3C[C@H]3CSC[C@@H]32)OCO4)cc(OC)c1OC` the figure was 10 µM.
`COc1cc([C@@H]2c3cc4c(cc3C[C@H]3CS(=O)(=O)C[C@@H]32)OCO4)cc(OC)c1OC` yielded an ID50 of over 100 µM.
In the case of `COc1cc([C@@H]2c3cc4c(cc3[C@@H](O)[C@H]3COC(=O)[C@H]23)OCO4)cc(OC)c1OC`, the ID50 is 5 µM.
With `COc1cc([C@@H]2c3cc4c(cc3C[C@H]3CCC[C@@H]32)OCO4)cc(OC)c1OC` the figure was 5 µM.
